Reference: paper PMC11419141 (bioRxiv, 2024)
Entries after “also recorded” stand apart in the source; their conditions may differ.

What was measured:
[1] = Total antioxidant capacity; settings: CUPRAC, Trolox equivalent, at any one concentration tested, n=2
Summary of the method: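 Test compounds from DMSO stocks were dispensed acoustically as a 7-concentration series in 384-well plates. Freshly prepared Cu(II)-neocuproine reagent was added, mixed at 650 rpm for 2 min, then incubated sealed at 25 °C. A450 of the Cu(I)-neocuproine chelate was read at 1.5 h and 3 h. A Trolox standard curve was run on every plate, with values expressed as Trolox equivalents (mM). Fold over Trolox was taken as the ratio of linear-regression coefficients; n=2.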

[2] = test system: TZM-bl cells; test: Cytotoxicity to cells in the anti-HIV assay; assay type: cell-based; settings: toxic to cells in anti-HIV assay
[3] = test system: CXCR4-dependent NL4-3 virus; test: Anti-HIV TZM-bl assay, NL4-3 virus; assay type: cell-based, HIV-1; settings: concentration not stated (any one concentration, Figure 6)
Summary of the method: (§1)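 TZM-bl cells (HeLa-derived; CD4, CCR5 and CXCR4; Tat-driven luciferase) kept in DMEM with 10% heat-inactivated FBS and gentamicin. Cells seeded at 5000/well onto test compound, then given virus with 8 μg/ml DEAE-dextran. Inoculum was 150,000 RLU equivalents for NL4-3 and 20,000 for BaL.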

[4] = test system: Nrf2-ARE signaling pathway in HepG2-ARE-Luc cells; test: ARE-Luciferase reporter assay for Nrf2 activation in HepG2 cell line; assay type: cell-based; settings: Figure 5B at 10 μM
Summary of the method: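 HepG2 cells stably carrying an ARE-driven firefly luciferase reporter, seeded at 10,000 cells/well in complete medium (384-well). Test compounds given as a 7-concentration series for 18 h at 37 °C, 5% CO2. Controls were TBHQ and sulforaphane (positive) and DMSO vehicle. Luminescence was read after Steady-Glo for 30 min. Fold induction was taken as treated/vehicle ×100, with vehicle set at 100%; n=2.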

[5] = test system: HepG2 cell line; test: Compound cytotoxicity in ARE assay in HepG2 cell line; assay type: cell-based
[6] = test system: CCR5-dependent BaL virus; test: Anti-HIV TZM-bl assay, BaL virus; assay type: cell-based, HIV-1; settings: concentration not stated (any one concentration, Figure 6)
Summary of the method: as §1

[7] = test system: Staphylococcus aureus subsp. aureus Rosenbach, ATCC 29213; test: Antibacterial growth assay, S. aureus; assay type: cell-based; settings: for Antibacterial activity against S. aureus: in higher doses (100 μM); for Inhibition of growth of S. aureus: at a concentration of 11.1 μM
Summary of the method: (§2)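 A single colony was grown overnight in cation-adjusted Mueller Hinton broth at 37 °C, 250 rpm, then diluted 100-fold. Cultures were grown for 24 h at 37 °C with test compound as a 7-concentration series. A600 was read, followed by a BacTiter-Glo ATP luminescence read. % growth inhibition was normalized to vancomycin/amikacin positive controls and DMSO negative control.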

[8] = test system: Klebsiella pneumoniae subsp. pneumoniae, ATCC 27736; test: Antibacterial growth assay, K. pneumoniae; assay type: cell-based; settings: at a concentration of 300 μM
Summary of the method: as §2

[9] = test system: Mycobacterium smegmatis; test: Antibacterial growth assay, M. smegmatis; assay type: cell-based; settings: at a high concentration of 300 μM
Summary of the method: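 Mycobacterium smegmatis grown in Middlebrook 7H9 with OADC at 37 °C, 250 rpm, with test compound as a 7-concentration series. A600 read at 24 h and 48 h, then an ATP luminescence read with BacTiter-Glo. % growth inhibition normalized to vancomycin/amikacin positive controls and DMSO negative control.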

SMILES: O=C(/C=C/c1ccc(O)c(O)c1)O[C@@H]1C[C@@](O)(C(=O)O)C[C@@H](O)[C@@H]1O [Neochlorogenic acid (3-caffeoylquinic acid)]
- Total antioxidant capacity (TAC) relative to Trolox [1]: greater than 5 fold

SMILES: COc1cc(-c2oc3cc(O)cc(O)c3c(=O)c2O)ccc1O [Isorhamnetin]
- Cytotoxicity concentration [2]: 3.042 ± 0.27 µM
- Total antioxidant capacity (TAC) relative to Trolox [1]: greater than 5 fold

SMILES: O=c1c(O)c(-c2ccc(O)c(O)c2)oc2cc(O)cc(O)c12 [Quercetin]
- Inhibition of HIV strain NL4-3 [3]: more than 65%
- Cytotoxicity concentration [2]: 26.41 ± 3.91 µM
- ARE activation [4]: activated ARE activity
- Cytotoxicity to the cells in ARE assay [5]: non-cytotoxic to the cells
- Inhibition of HIV strain BaL [6]: didn’t significantly inhibit
- Antibacterial activity against S. aureus [7]: showed antibacterial activity
- Total antioxidant capacity (TAC) relative to Trolox [1]: greater than 5 fold

SMILES: OC[C@H]1O[C@@H](Oc2cc3c(O)cc(O)cc3[o+]c2-c2ccc(O)cc2)[C@H](O)[C@@H](O)[C@@H]1O [Pelargonidin 3-O-glucoside]
- Antibacterial activity against S. aureus [7]: showed antibacterial activity
- Inhibition of growth of K. pneumoniae [8]: more than 50%

SMILES: O=c1c(O)c(-c2cc(O)c(O)c(O)c2)oc2cc(O)cc(O)c12 [Myricetin]
- Cytotoxicity concentration [2]: higher than 100 μM
- Total antioxidant capacity (TAC) relative to Trolox [1]: greater than 5 fold

SMILES: OC[C@H]1O[C@@H](Oc2cc3c(O[C@@H]4O[C@H](CO)[C@@H](O)[C@H](O)[C@H]4O)cc(O)cc3[o+]c2-c2ccc(O)c(O)c2)[C@H](O)[C@@H](O)[C@@H]1O [Cyanidin 3,5-O-diglucoside]
- Total antioxidant capacity (TAC) relative to Trolox [1]: greater than 5 fold

SMILES: C[C@H]1O[C@H](OC[C@H]2O[C@@H](Oc3c(-c4ccc(O)cc4)oc4cc(O)cc(O)c4c3=O)[C@H](O)[C@@H](O)[C@@H]2O)[C@@H](O)[C@@H](O)[C@@H]1O [Kaempferol 3-O-rutinoside]
- Total antioxidant capacity (TAC) relative to Trolox [1]: on the same range as Trolox

SMILES: OC[C@H]1O[C@@H](Oc2cc3c(O)cc(O)cc3[o+]c2-c2ccc(O)c(O)c2)[C@H](O[C@@H]2OC[C@@H](O)[C@H](O)[C@H]2O)[C@@H](O)[C@@H]1O [Cyanidin 3-O-sambubioside]
- Inhibition of M. smegmatis [9]: more than 50%
- Antibacterial activity against S. aureus [7]: showed antibacterial activity
- Total antioxidant capacity (TAC) relative to Trolox [1]: greater than 5 fold

SMILES: COc1cc(-c2oc3cc(O)cc(O)c3c(=O)c2O[C@@H]2O[C@H](CO)[C@@H](O)[C@H](O)[C@H]2O)ccc1O [Isorhamnetin 3-O-glucoside]
- ARE activation [4]: activated ARE activity
- Cytotoxicity to the cells in ARE assay [5]: non-cytotoxic to the cells
- Total antioxidant capacity (TAC) relative to Trolox [1]: on the same range as Trolox

SMILES: C[C@@H]1O[C@@H](OC[C@H]2O[C@@H](Oc3cc4c(O)cc(O)cc4[o+]c3-c3ccc(O)c(O)c3)[C@H](O)[C@@H](O)[C@@H]2O)[C@H](O)[C@H](O)[C@H]1O [Cyanidin 3-O-rutinoside]
- Inhibition of M. smegmatis [9]: more than 50%
- Inhibition of growth of S. aureus [7]: more than 50%
- Total antioxidant capacity (TAC) relative to Trolox [1]: greater than 5 fold

SMILES: O=c1c(O[C@@H]2O[C@H](CO)[C@@H](O)[C@H](O)[C@H]2O)c(-c2ccc(O)c(O)c2)oc2cc(O)cc(O)c12 [Quercetin-3-β-D-glucoside (hirsutrin), Quercetin-3-β-D-glucoside]
- Total antioxidant capacity (TAC) relative to Trolox [1]: greater than 5 fold

SMILES: O=C(O)c1cc(O)c(O)c(O)c1 [Gallic acid]
- Cytotoxicity concentration [2]: 80.42 ± 0.57 µM
- Total antioxidant capacity (TAC) relative to Trolox [1]: greater than 5 fold

SMILES: O=c1c(O[C@@H]2O[C@H](CO)[C@@H](O)[C@H](O)[C@H]2O)c(-c2ccc(O)cc2)oc2cc(O)cc(O)c12 [Kaempferol 3-glucoside, Kaempferol 3-glucoside (astragalin)]
- Total antioxidant capacity (TAC) relative to Trolox [1]: on the same range as Trolox

SMILES: OC[C@H]1O[C@@H](Oc2cc3c(O)cc(O)cc3[o+]c2-c2ccc(O)c(O)c2)[C@H](O)[C@@H](O)[C@H]1O [Cyanidin 3-O-galactoside]
- Total antioxidant capacity (TAC) relative to Trolox [1]: greater than 5 fold

SMILES: COc1cc(/C=C/C(=O)O)ccc1O [Ferulic acid]
- Total antioxidant capacity (TAC) relative to Trolox [1]: on the same range as Trolox

SMILES: O=c1c(O[C@@H]2O[C@H](CO)[C@H](O)[C@H](O)[C@H]2O)c(-c2ccc(O)c(O)c2)oc2cc(O)cc(O)c12 [Hyperoside (Quercetin 3-galactoside), Hyperoside (quercetin 3-galactoside)]
- Total antioxidant capacity (TAC) relative to Trolox [1]: greater than 5 fold

SMILES: O=C1C[C@@H](c2ccc(O)cc2)Oc2cc(O)cc(O)c21 [Naringenin]
- ARE activation [4]: activated ARE activity
- Cytotoxicity to the cells in ARE assay [5]: non-cytotoxic to cells
- Total antioxidant capacity (TAC) relative to Trolox [1]: on the same range as Trolox

SMILES: O=C(O)C=Cc1ccc(O)cc1 [p-Coumaric acid]
- Total antioxidant capacity (TAC) relative to Trolox [1]: on the same range as Trolox

SMILES: COc1cc(-c2[o+]c3cc(O)cc(O)c3cc2O[C@@H]2O[C@H](CO)[C@@H](O)[C@H](O)[C@H]2O)ccc1O [Peonidin 3-O-glucoside]
- Antibacterial activity against S. aureus [7]: showed antibacterial activity
- Inhibition of growth of K. pneumoniae [8]: more than 50%

SMILES: C[C@@H]1O[C@@H](OC[C@H]2O[C@@H](Oc3cc4c(O)cc(O)cc4[o+]c3-c3cc(O)c(O)c(O)c3)[C@H](O)[C@@H](O)[C@@H]2O)[C@H](O)[C@H](O)[C@H]1O [Delphinidin 3-O-rutinoside]
- Inhibition of growth of S. aureus [7]: more than 50%
- Total antioxidant capacity (TAC) relative to Trolox [1]: greater than 5 fold

SMILES: OC[C@H]1O[C@@H](Oc2cc3c(O)cc(O)cc3[o+]c2-c2ccc(O)c(O)c2)[C@H](O)[C@@H](O)[C@@H]1O [Cyanidin 3-O-glucoside]
- Inhibition of growth of S. aureus [7]: more than 50%
- Total antioxidant capacity (TAC) relative to Trolox [1]: greater than 5 fold

SMILES: Oc1cc(O)c2c(c1)O[C@H](c1ccc(O)c(O)c1)[C@H](O)C2 [(-)-Epicatechin]
- inhibition at 300 µM ([7]; Staphylococcus aureus, ATCC29213, read-out: Inhibition against S. aureus): > 50%

SMILES: OC[C@H]1O[C@@H](O[C@H]2[C@H](Oc3cc4c(O)cc(O)cc4[o+]c3-c3ccc(O)c(O)c3)O[C@H](CO)[C@@H](O)[C@@H]2O)[C@H](O)[C@@H](O)[C@@H]1O [Cyanidin 3-O-sophoroside]
- Antibacterial activity against S. aureus [7]: showed antibacterial activity
- Total antioxidant capacity (TAC) relative to Trolox [1]: greater than 5 fold
- Inhibition of growth of K. pneumoniae [8]: more than 50%

SMILES: O=c1c(O)c(-c2ccc(O)cc2)oc2cc(O)cc(O)c12 [Kaempferol]
- Inhibition of HIV strain NL4-3 [3]: more than 65%
- Cytotoxicity concentration [2]: 11.00 ± 0.62 µM
- ARE activation [4]: activated ARE activity; also recorded: highest level of ARE activation
- Cytotoxicity to the cells in ARE assay [5]: non-cytotoxic to the cells
- Inhibition of HIV strain BaL [6]: didn’t significantly inhibit

SMILES: O=c1cc(-c2ccc(O)c(O)c2)oc2cc(O)cc(O)c12 [Luteolin]
- Inhibition of HIV strain NL4-3 [3]: more than 90%
- Cytotoxicity concentration [2]: 4.28 ± 0.45 µM
- ARE activation [4]: activated ARE activity
- Inhibition of HIV strain BaL [6]: more than 90%
